This passage reports Activity results from ChEMBL document CHEMBL4251676, “Precursor-Directed Biosynthesis of Phenylbenzoisoquinolindione Alkaloids and the Discovery of a Phenylphenalenone-Based Plant Defense Mechanism” (J Nat Prod, 2018).

Molecules are shown by their SMILES. Calls of active or inactive are those of the source. No cut-off for these calls is given here.

Holding throughout (assay type): functional, organism-based
Assay [1] deals with Sporobolomyces salmonicolor. The assay is described as follows: Antimicrobial activity against Sporidiobolus salmonicolor isolate 549 after 18 hrs. In short, it runs like this:
(§1)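 Ciprofloxacin and amphotericin B were run alongside as reference antimicrobials.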

The subject of assay [2] is Escherichia coli. Briefly: Antimicrobial activity against Escherichia coli isolate 458 after 18 hrs. In short, it runs like this:
as §1

The test system of assay [3] is Staphylococcus aureus. Briefly: Antimicrobial activity against methicillin-resistant Staphylococcus aureus isolate 134/93 after 18 hrs.

For the molecule `O=C1OC(C(=O)O)c2cc(O)c(O)c3c(-c4ccccc4)ccc1c23` (configuration not stated), the result in assay [1] and in assay [2] was Active.

With `COC1=Cc2cn([C@H](CC(C)C)C(=O)O)c(=O)c3ccc(-c4ccccc4)c(c23)C1=O`, the outcome in assay [1], in assay [2] and in assay [3] was inactive.

Take `COC1=Cc2cn([C@@H](Cc3c[nH]c4ccccc34)C(=O)O)c(=O)c3ccc(-c4ccccc4)c(c23)C1=O`: the outcome in assay [1], in assay [2] and in assay [3] was inactive.

Regarding `O=C1C(O)=Cc2cn(CCCC[C@@H](C(=O)O)n3cc4c5c(c(-c6ccccc6)ccc5c3=O)C(=O)C(O)=C4)c(=O)c3ccc(-c4ccccc4)c1c23`, the outcome in assay [1], in assay [2] and in assay [3] was inactive.

Take `C[C@@H]1[C@H](O)[C@@H](C)/C=C/C=C/C=C/C=C/C=C/C=C/C=C/[C@H](O[C@@H]2O[C@H](C)[C@@H](O)[C@H](N)[C@@H]2O)C[C@@H]2O[C@](O)(C[C@@H](O)C[C@@H](O)[C@H](O)CC[C@@H](O)C[C@@H](O)CC(=O)O[C@H]1C)C[C@H](O)[C@H]2C(=O)O`: the result in assay [1] and in assay [2] was Active.

For `O=C(O)c1cn(C2CC2)c2cc(N3CCNCC3)c(F)cc2c1=O`, the outcome in assay [1] and in assay [2] was Active.

As for `O=C1C(O)=Cc2c3n(c(=O)c4ccc(-c5ccccc5)c1c24)[C@H](C(=O)O)CS3`, the outcome in assay [1], in assay [2] and in assay [3] was inactive.

Consider `O=C1C(O)=Cc2cn([C@H](Cc3ccccc3)C(=O)O)c(=O)c3ccc(-c4ccccc4)c1c23`, for which the result in assay [1], in assay [2] and in assay [3] was inactive.

As for `COC1OC(=O)c2ccc(-c3ccccc3)c3c(O)c(O)cc1c23` (configuration not stated), the outcome in assay [3] was Active.

For `CC(C)C[C@@H](C(=O)O)n1cc2c3c(c(-c4ccccc4)ccc3c1=O)C(=O)C(O)=C2`, the outcome in assay [1], in assay [2] and in assay [3] was inactive.

For the molecule `O=C1OC(O)c2cc(O)c(O)c3c(-c4ccccc4)ccc1c23` (configuration not stated), in assay [3], the result was Active.

On to `COC1=Cc2cn([C@@H](Cc3ccccc3)C(=O)O)c(=O)c3ccc(-c4ccccc4)c(c23)C1=O`, for which the outcome in assay [1], in assay [2] and in assay [3] was inactive.

Consider `O=C(O)CC(=O)OC[C@H]1O[C@@H](Oc2c(O)cc3c4c(ccc(-c5ccccc5)c24)C(=O)OC3)[C@H](O)[C@@H](O)[C@@H]1O`, for which the outcome in assay [1] and in assay [2] was Active.

Regarding `O=C1C(O)=Cc2coc(=O)c3ccc(-c4ccccc4)c1c23`, in assay [3], the result was Active.

As to `COc1cc2c3c(ccc(-c4ccccc4)c3c1O[C@@H]1O[C@H](COC(=O)CC(=O)O)[C@@H](O)[C@H](O)[C@H]1O)C(=O)OC2`, the result in assay [1] and in assay [2] was Active.

As to `O=C1OCc2cc(O)c(O)c3c(-c4ccccc4)ccc1c23`, the result in assay [1] and in assay [2] was Active.

`COC1=Cc2cn([C@H](Cc3ccccc3)C(=O)O)c(=O)c3ccc(-c4ccccc4)c(c23)C1=O`: the outcome in assay [1], in assay [2] and in assay [3] was inactive.

Turning to `O=C1OC(C(=O)O)c2cc(O)c(O[C@@H]3O[C@H](CO)[C@@H](O)[C@H](O)[C@H]3O)c3c(-c4ccccc4)ccc1c23` (some centres not stated), the result in assay [1] and in assay [2] was Active.

Turning to `CSCC[C@@H](C(=O)O)n1cc2c3c(c(-c4ccccc4)ccc3c1=O)C(=O)C(O)=C2`, the outcome in assay [1], in assay [2] and in assay [3] was inactive.

Regarding `O=C1C(O)=Cc2cn(CCO)c(=O)c3ccc(-c4ccccc4)c1c23`, the outcome in assay [1], in assay [2] and in assay [3] was inactive.

As to `COc1cc2c3c(ccc(-c4ccccc4)c3c1O)C(=O)OC2OC` (configuration not stated), in assay [3], the result was Active.

On to `CC(C)C[C@H](C(=O)O)n1cc2c3c(c(-c4ccccc4)ccc3c1=O)C(=O)C(O)=C2`, for which the result in assay [1], in assay [2] and in assay [3] was inactive.

In the case of `COC1=Cc2cn([C@@H](Cc3ccc(O)cc3)C(=O)O)c(=O)c3ccc(-c4ccccc4)c(c23)C1=O`, the outcome in assay [1], in assay [2] and in assay [3] was inactive.

For `O=C1C(O)=Cc2cn([C@@H](Cc3ccccc3)C(=O)O)c(=O)c3ccc(-c4ccccc4)c1c23`, the outcome in assay [1], in assay [2] and in assay [3] was inactive.
